The text below walks through data of ChEMBL document CHEMBL4382268, “Glycyrrhetinic acid derivatives containing aminophosphonate ester species as multidrug resistance reversers that block the NF-κB pathway and cell proliferation” (Bioorg Med Chem Lett, 2018).

Activity calls are given as the source filed them. The rule behind the calls is not given here.

Experiment [1] deals with A549. Briefly: Induction of apoptosis in human A549 cells assessed as necrotic apoptotic cells at 10 uM after 24 hrs by annexin V-FITC/propidium iodide staining-based flow cytometry analysis (reference value: 0.520%). It is filed as functional. The essentials: (§1)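 A549 cells treated at 5, 10 and 20 µM for 24 h, then harvested and stained with Annexin V-FITC and PI. Flow cytometry quadrants: Q1 necrotic, Q2 late apoptotic/necrotic, Q3 early apoptotic, Q4 living. Performed three times.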

The subject of experiment [2] is A549. Briefly: Induction of apoptosis in human A549 cells assessed as necrotic apoptotic cells at 20 uM after 24 hrs by annexin V-FITC/propidium iodide staining-based flow cytometry analysis (reference value: 0.520%). The experiment is classed as functional. Summed up: as §1
Experiment [3] concerns A549. Kind of experiment: Induction of apoptosis in human A549 cells after 24 hrs by annexin V-FITC/propidium iodide staining-based flow cytometry analysis. The experiment is classed as functional, cell-based. The essentials: as §1
Experiment [4] deals with A549. Kind of experiment: Cell cycle arrest in human A549 cells assessed as accumulation at G1 phase at 20 uM after 24 hrs by propidium iodide staining based flow cytometry (reference value: 47.0%). It is filed as functional.
For experiment [5], the target named is T1, Inhibitor of NF-kappa-B kinase alpha/beta (Homo sapiens) (UniProt O14920+O15111). Kind of experiment: Inhibition of IKKalpha/beta-mediated IkappaBalpha phosphorylation in human A549 cells after 24 hrs by Western blot analysis. The experiment is classed as cell-based. The essentials: (§2)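 A549 cells exposed to 5, 10 and 20 µM for 24 h. Western blots probed for NF-κB, p-IκBα, IκBα and p-IKKα/β, with GAPDH as internal control. Three experiments, representative blot shown.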

Experiment [6] concerns A549. Kind of experiment: Induction of apoptosis in human A549 cells assessed as viable cells at 10 uM after 24 hrs by annexin V-FITC/propidium iodide staining-based flow cytometry analysis (reference value: 96.0%). Conditions: A549, 24 h, read-out: Activity. The experiment is classed as functional. The essentials:
as §1

The species entered for experiment [7] is Homo sapiens. Kind of experiment: Inhibition of TNF-alpha induced activation of NF-kappaB (unknown origin) assessed as reduction in DNA binding ability at 5 to 20 uM by cell based ELISA relative to TNF-alpha alone. The essentials:
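ELISA-type DNA-binding assay of NF-κB in TNF-α-stimulated A549 cells treated at 5, 10 and 20 µM. Compared against untreated and TNF-α-only controls. Mean ± SD, p < 0.05, three runs.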

The subject of experiment [8] is A549. Kind of experiment: Antiproliferative activity against human A549 cells after 48 hrs by MTT assay. It is filed as functional, cell-based. The settings on record: A549, 48 h. The essentials: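 MTT read-out of antiproliferative activity across cancer lines HepG-2, NCI-H460, MGC-803, A549 and MG-63 and normal liver line HL-7702. IC50 given as mean ± S.D. of three separate experiments, each run in triplicate.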

For experiment [9], the system named is A549. Kind of experiment: Induction of apoptosis in human A549 cells assessed as late apoptotic cells at 10 uM after 24 hrs by annexin V-FITC/propidium iodide staining-based flow cytometry analysis (reference value: 2.20%). The experiment is classed as functional. The essentials:
as §1

Experiment [10] has as its system A549. Kind of experiment: Induction of apoptosis in human A549 cells assessed as late apoptotic cells at 20 uM after 24 hrs by annexin V-FITC/propidium iodide staining-based flow cytometry analysis (reference value: 2.20%). The experiment is classed as functional. The essentials: as §1
Experiment [11] has as its target T1, Inhibitor of NF-kappa-B kinase alpha/beta (Homo sapiens). Briefly: Inhibition of IKKalpha/beta phosphorylation in human A549 cells up to 20 uM after 24 hrs by Western blot analysis. The experiment is classed as cell-based. The essentials:
as §2

On to `CCOP(=O)(OCC)C(Nc1ccc(CC(=O)NCCCCNC(=O)[C@@]2(C)CC[C@]3(C)CC[C@]4(C)C(=CC(=O)[C@@H]5[C@@]6(C)CC[C@H](OC(C)=O)C(C)(C)[C@@H]6CC[C@]54C)[C@@H]3C2)cc1)c1ccc(F)cc1` (stereo partly specified), for which the Activity in experiment [1] is 0.386%; in [2] it was 0.509%; in experiment [3], “Dose-dependent effect”; in experiment [4] it was 43.02%; in experiment [9], 22.6%; in experiment [10], 39.7%. The inhibition result in [5] is “Dose-dependent effect”. Moreover, the viability at 10 µM in experiment [6] turned out to be 57.9%. In experiment [7], the fold change (FC) came to 2.3. 6.25 µM corresponded to half-maximal inhibition in experiment [8] (IC50). Besides, the inhibition entry in experiment [11] was “Active”.
